Shown are actives, neighbours in structure and some others; about 1.9% of the full set was active somewhere.
NPY1 pot ag: NPY-Y1 receptor potentiators or agonists, primary screen, cell-based | NPY-Y1 expressing cells, potentiator/agonist activation | actives 0.37% (n = 220,000) | activation, % at 3.6 µM; in the data active means activation above about 33%, passing the limit was not always enough;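 further: cells stimulated with NPY at EC10 then isoproterenol at EC100; 0% = low agonist plus stimulus and 100% = saturating agonist plus stimulus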
Target sequence (P25929 whole entry, looked up): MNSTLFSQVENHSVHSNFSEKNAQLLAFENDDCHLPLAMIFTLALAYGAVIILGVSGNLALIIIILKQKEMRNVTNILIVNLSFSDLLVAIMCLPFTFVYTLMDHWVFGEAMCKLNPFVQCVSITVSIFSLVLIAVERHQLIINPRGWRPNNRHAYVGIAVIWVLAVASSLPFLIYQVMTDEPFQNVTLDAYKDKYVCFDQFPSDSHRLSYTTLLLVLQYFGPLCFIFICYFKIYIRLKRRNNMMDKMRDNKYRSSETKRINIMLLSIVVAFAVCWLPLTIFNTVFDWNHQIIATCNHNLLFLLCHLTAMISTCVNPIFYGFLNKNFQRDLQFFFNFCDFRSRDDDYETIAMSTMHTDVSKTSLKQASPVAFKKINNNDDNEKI
NPY-Y1 antag: NPY-Y1 receptor antagonists, primary screen, cell-based. Neuropeptide Y receptor type 1 (Homo sapiens), P25929. HEK293-CNG Y1 cells, membrane potential fluorescence; NPY at EC95, then isoproterenol. inhibition, % at 3.6 µM. actives 1% (n = 200,000);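 active means inhibition above the campaign mean inhibition of all tested compounds plus 3 SD, cut at about 20% in these data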;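 further: 0% = DMSO wells given NPY plus isoproterenol and 100% = isoproterenol alone without NPY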
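System: HEK293 cells with Y1 receptor plus CNG channel / Probe or stimulus: NPY 25 nM then isoproterenol 1 µM plus Ro 20-1724 25 µM / Compound: one concentration, 3.6 µM, in 0.4% DMSO / Schedule: compound incubation 1 h at room temperature, readout 45 min post-stimulation / Measured by: membrane potential fluorescence / Read-out: % inhibition of NPY effect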
NPY Y2 blocker: NPY-Y2 receptor antagonists, primary screen, cell-based; NPY-Y2 expressing cells, antagonist mode; inhibition, % at 2.7 µM; actives 0.99% (n = 140,000); AID 793, 2007; in the data active means inhibition above about 17%;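 further: 0% = vehicle with agonist challenge and 100% = reference antagonist with challenge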
NPY-Y2 PAM-ag: NPY-Y2 potentiators or agonists, primary screen, cell-based | cells expressing NPY-Y2, potentiator/agonist read-out | AID 1359, 2008 | Neuropeptide Y receptor type 2 (Homo sapiens), P49146 | actives 0.45% (n = 220,000) | activation, % at 3.6 µM; in the data active means activation above about 27%;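 further: cells stimulated with NPY near EC25 plus isoproterenol at EC100; 0% = vehicle plus submaximal agonist and 100% = vehicle plus saturating agonist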
NPY1 antag ctr: NPY-Y1 receptor antagonists, selectivity check, counter-screen for NPY-Y2 antagonist project, cell-based. shares compounds with NPY Y2 blocker. actives 19% (n = 710). cell-based NPY-Y1 antagonism counterscreen. inhibition, % at 3.6 µM; in the data active means inhibition above about 20%;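 further: cells challenged with NPY then isoproterenol with cAMP sensed through a CNG channel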
NPY-Y2 ant conf: NPY-Y2 receptor antagonists, retest of hits, confirmation, HEK293-CNG cells, membrane potential fluorescence, triplicate. HEK293 NPY-Y2 CNG channel. inhibition, % at 2.8 µM. shares compounds with NPY Y2 blocker. actives 32% (n = 710);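 active means mean inhibition of triplicate wells above the hit cutoff set in the primary screen, cut at about 17% in these data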;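 further: 0% = DMSO with NPY challenge and 100% = BIIE0246 high control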
* marks the source's active call; other numbers are inactive results; / = not tested or not shown.

SMILES | NPY1 pot ag | NPY-Y1 antag | NPY Y2 blocker | NPY-Y2 PAM-ag | NPY1 antag ctr | NPY-Y2 ant conf
Clc1ccc(OCCSc2nnnn2C2CCCCC2)cc1 | -11 | 16 | 22* | 1 | 17 | 21*
CNc1ccc(Oc2nc([N+](=O)[O-])nn2C)cc1 | 12 | 5 | / | 0 | / | /
COc1ccccc1CC(=O)NCc1ccc2c(c1)OCO2 | -31 | 8 | 5 | -4 | / | /
CCCn1c(=O)c2ccccc2n2c(SCc3cc(=O)oc4ccc5ccccc5c34)nnc12 | -15 | 9 | 2 | 0 | / | /
CCOC(=O)c1ccccc1NC(=O)CSc1nnc(COc2ccccc2C)n1C | -17 | 14 | 19* | -17 | 17 | 11
COc1ccc(C)cc1NC(=O)COC(=O)C1CCN(C(=O)c2ccc(Cl)cc2)CC1 | 86* | -5 | / | 90* | / | /
Cc1ccccc1C(=O)NC(CC(C)C)C(=O)OCC(=O)c1c(N)n(C)c(=O)n(C)c1=O (stereo not given) | 10 | 0 | / | 6 | / | /
C=CC(c1ccccc1)C(C(=O)c1ccccc1)N(C)C (stereo not given) | -5 | 4 | / | -12 | / | /
Oc1ccc(Nc2nc(N3CCCC3)c3ccccc3n2)cc1 | -5 | 2 | 3 | -7 | / | /
Cc1ccc(CNc2oc(-c3ccco3)nc2C#N)cc1 | -32 | 1 | 4 | -11 | / | /
CS(=O)(=O)c1ccc(C(=O)NCCN2C(=O)S/C(=C\c3cccnc3)C2=O)cc1[N+](=O)[O-] | -1 | -2 | / | -7 | / | /
O=c1[nH]c2ccc(S(=O)(=O)N3CCN(c4ccccc4F)CC3)cc2s1 | -6 | 1 | 18* | 2 | 3 | 11
O=C(O)CCC(=O)Nc1nnc(C(F)(F)F)s1 | -9 | 5 | 0 | 1 | / | /
Cc1ccccc1NC(=O)Cn1nnc(S(=O)(=O)c2ccc(C(C)(C)C)cc2)c1N | -2 | -1 | 3 | 3 | / | /
Cc1nc(-n2nnc3ccccc32)c2c3c(sc2n1)CCCC3 | -23 | 15 | 22* | -36 | 11 | 10
O=C(Cn1ccc(C(F)(F)F)n1)N=Nc1c(O)[nH]c2ccc(Br)cc12 | 7 | 1 | / | 0 | / | /
C=CCc1cc(OC)ccc1OCC(O)CN1CCN(c2ccc(OC)cc2)CC1 (stereo not given) | 20 | 5 | 4 | 4 | / | /
CC1CCN(CCCNC(=O)c2ccc(CSCc3cccc(Cl)c3)o2)CC1 | -24 | 12 | 17* | -7 | 9 | 12
Cn1ccnc1C(=O)c1cc(SCC(=O)N2CCOCC2)nc2ccccc12 | -21 | 4 | / | -1 | / | /
COc1ccc(-c2cc(C(F)(F)F)nc(NCc3ccco3)n2)cc1OC | -3 | 9 | 18* | -17 | 15 | 13
Cc1cccc(NC(=S)NNC(=S)NCc2ccccc2)c1 | 19 | 10 | 29* | -7 | 17 | 22*
Cc1cc(C)n(-c2nc(Nc3ccccc3C(F)(F)F)nc(-n3nc(C)cc3C)n2)n1 | -19 | 4 | 19* | -2 | 10 | 7
COc1ccc(Cn2nnnc2C(c2cccs2)N2CCN(c3ccccc3)CC2)cc1 (stereo not given) | -12 | 12 | 19* | -8 | 13 | 7
COc1ccc(OCCCC(=O)Nc2cc([N+](=O)[O-])ccc2C)cc1 | 1 | -2 | -1 | 4 | / | /
Cc1ccc(NC(=S)NCc2ccc3c(c2)OCO3)c(C)c1 | -9 | 6 | 21* | -20 | 7 | 10
SMILES | NPY1 pot ag | NPY-Y1 antag | NPY Y2 blocker | NPY-Y2 PAM-ag | NPY1 antag ctr | NPY-Y2 ant conf
CC(C)(C)n1nnnc1C(c1cccs1)N(Cc1ccc(Cl)cc1)CC1CCCO1 (stereo not given) | -21 | 11 | 28* | 2 | 19 | 11
O=C(Nc1cccn(Cc2c(Cl)cccc2Cl)c1=O)c1ccccc1Cl | -21 | 8 | 23* | -6 | 12 | 6
O=C(OCC1CC(c2ccccc2)=NO1)c1ccc(Br)cc1 (stereo not given) | -2 | 2 | 18* | 6 | 13 | 14
CN1C(=O)CC(C(=O)Nc2ccccc2F)SC1=Nc1ccc2c(c1)OCO2 (stereo not given) | 16 | -2 | / | 3 | / | /
CN1CCC(N(C)C(=O)CCc2nc3ccccc3n2-c2ccccc2)CC1 | -1 | 4 | / | 0 | / | /
COc1cccc2sc(N(CCCN(C)C)C(=O)c3sc4ccccc4c3Cl)nc12 | -30 | 8 | 27* | -30 | 15 | 14
O=C(CSCc1ccc(Cl)cc1)N/N=C/c1c(Cl)cccc1Cl | -1 | 3 | 17* | 3 | 11 | 26*
Oc1cc(-c2ccccc2)c2ccccc2c1 | -16 | 3 | 3 | 2 | / | /
COc1ccc(OC)c(S(=O)(=O)N2CCC(C(=O)Nc3ccccc3)CC2)c1 | -3 | 0 | / | -4 | / | /
O=C(c1ccco1)N(CCCN1CCOCC1)c1nc(-c2ccc(F)cc2)cs1 | -30 | 9 | 19* | -16 | 16 | 13
CNCC(=O)N(CC(C)C)c1c(N)n(CC(C)C)c(=O)[nH]c1=O | -3 | 3 | / | 4 | / | /
C=CCOC(=O)C1C(=O)CC(C)(O)C(C(=O)OCC=C)C1c1ccc(OCC)cc1 (stereo not given) | -16 | 14 | 22* | -32 | 16 | 9
COc1ccc(-c2nnc3n2N=C(c2cccc(Br)c2)CS3)cc1OC | 2 | 2 | 19* | -1 | 4 | 9
CN1c2ccccc2-c2nc3ccccc3n2C1c1ccccn1 (stereo not given) | -1 | -1 | 2 | 5 | / | /
Cn1nnc(NC(=S)NC(=O)Cc2ccccc2)n1 | -2 | -4 | / | 2 | / | /
CC(C)OC(=O)c1ccc(NC(=O)Cn2c(-c3nonc3N)nc3ccccc32)cc1 | -44 | 20 | 18* | -15 | 11 | 12
Cc1ccc(N(C(=O)c2ccccn2)C2(C(=O)NC3CCCC3)CCCCC2)cc1 | 17 | 9 | 2 | 9 | / | /
NN(CCO)C(=S)Nc1ccc(Cl)cc1 | -1 | -7 | / | 3 | / | /
CCOCCCNC(=O)c1ccc(Cn2c(=O)[nH]c3ccsc3c2=O)cc1 | -9 | 11 | / | 2 | / | /
CCc1cccc(NC(=O)c2cc(S(=O)(=O)N(C)C)ccc2N2CCCC2)c1 | -1 | 4 | / | -3 | / | /
COc1ccc(C(=O)O/N=C(\C)c2ccccc2)cc1 | -8 | -2 | -2 | 1 | / | /
COC(=O)c1[nH]c2c(c1C)C(=O)CC(c1ccccc1)C2 (stereo not given) | -5 | 1 | 3 | -23 | / | /
CC1=NN(c2ccccc2)C(=O)/C1=C\c1ccc(Br)s1 | -32 | 5 | 17* | -2 | 31* | 34*

High-throughput results: PubChem, The Scripps Research Institute Molecular Screening Center
